In data set [1] the test system is Splenocyte. The data set can be described thus: Immunomodulatory activity in C57BL/6 mouse splenocytes assessed as reduction in CD4+/CD8+ cells ratio at 3 uM incubated for 24 hrs by flow cytometric analysis. It is filed as functional, cell-based. The procedure, abridged: (§1)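 C57BL/6 splenocytes given compounds at 3 μM for 24 h under Con A-induced activation, with Con A (5 μg/mL) as positive control. Cells were stained with PE-CD3, FITC-CD4 and Percp/cy5.5-CD8. CD3+, CD4+ and CD8+ percentages were measured by flow cytometry, and the CD4+/CD8+ ratio was derived from them. Values are mean ± SD, n = 3.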
(In flow cytometry, cells or beads pass a laser one at a time.)

Data set [2] concerns Splenocyte. Description: Cytotoxicity in C57BL/6 mouse splenocytes assessed as effect on cell viability at 3 uM by FACScan flow cytometry. It is filed as cell-based. The procedure, abridged: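 Splenocytes at 2 × 10^6 cell/mL from C57BL/6 mice exposed to compounds at 3 μM for 24 h, with Con A (5 μg/mL) as positive control. Cells were then collected, washed in PBS and read at once by flow cytometry for apoptosis.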

The subject of data set [3] is Splenocyte. The data set can be described thus: Immunomodulatory activity in C57BL/6 mouse splenocytes assessed as induction of CD3+ T cells proliferation at 3 uM incubated for 24 hrs by flow cytometric analysis. It is filed as functional, cell-based. The procedure, abridged:
as §1

In data set [4] the test system is Splenocyte. Description: Immunomodulatory activity in C57BL/6 mouse splenocytes assessed as increase in CD4+/CD8+ cells ratio at 3 uM incubated for 24 hrs by flow cytometric analysis. In kind it is functional, cell-based. In a few lines: as §1

Calls of active or inactive are those of the source. The calls are words filed in the database; no cut-off is given here.

As to `CC(=O)O[C@H]1C/C(C)=C/CC/C(C)=C\C(=O)C[C@@]23C(=O)O[C@@H]([C@@H]1C(C)C)[C@@H]2CC(C)=C1CCC2=CCC[C@@](C)(OC2=O)[C@@H](O)CC/C(C)=C\[C@@H]13`, in the data set on Splenocyte [1], the outcome was Active. Further, in the data set on Splenocyte [2], the Activity entry is given as “Non-Toxic”.
Regarding `CC(=O)O[C@H]1C/C(C)=C/CC[C@H](C)CC(=O)C[C@@]23C(=O)O[C@@H]([C@@H]1C(C)C)[C@@H]2CC(C)=C1CCC2=CCC[C@@](C)(OC2=O)[C@@H](O)CC/C(C)=C\[C@@H]13`, in the data set on Splenocyte [2], the Activity entry is reported as “Non-Toxic”.
Regarding `CC(=O)O[C@H]1C/C(C)=C/C/C=C(/C)CC(=O)C[C@@]23C(=O)O[C@@H]([C@@H]1C(C)C)[C@@H]2CC(C)=C1CCC2=CCC[C@@](C)(OC2=O)[C@@H](O)CC/C(C)=C/[C@@H]13`, the result in the data set on Splenocyte [3] was Active. In the data set on Splenocyte [2], the Activity result was “Non-Toxic”.
Consider `CC(=O)O[C@H]1C/C(C)=C/CC[C@H](C)CC(=O)C[C@@]23C(=O)O[C@@H]([C@@H]1C(C)C)[C@@H]2CC(C)=C1CCC2=CCC[C@@](C)(OC2=O)[C@@H](O)CC/C(C)=C/[C@@H]13`, for which, in the data set on Splenocyte [2], the Activity entry is reported as “Non-Toxic”. For the same molecule, in the data set on Splenocyte [4], the outcome was Active.
Take `CC1=C2CCC3=CCC[C@@](C)(OC3=O)[C@@H](O)CC/C(C)=C/[C@@H]2[C@]23CC(=O)C[C@@H](C)CC/C=C(\C)CC(=O)[C@@H](C(C)C)[C@H](OC2=O)[C@@H]3C1`: in the data set with Splenocyte [2], the Activity result is reported as “Non-Toxic”.
On to `CC(=O)O[C@H]1C/C(C)=C/CC/C(C)=C/C(=O)C[C@@]23C(=O)O[C@@H]([C@@H]1C(C)C)[C@@H]2CC(C)=C1CCC2=CCC[C@@](C)(OC2=O)[C@@H](O)CC/C(C)=C/[C@@H]13`, for which the outcome in the data set on Splenocyte [3] and in the data set with Splenocyte [4] was Active. In addition, in the data set with Splenocyte [2], the Activity entry is “Non-Toxic”.
Regarding `CC(=O)O[C@H]1C/C(C)=C/CC/C(C)=C\C(=O)C[C@@]23C(=O)O[C@@H]([C@@H]1C(C)C)[C@@H]2CC(C)=C1CCC2=CCC[C@@](C)(OC2=O)[C@@H](O)CC/C(C)=C/[C@@H]13`, the Activity result in the data set on Splenocyte [2] is “Non-Toxic”.

The values above are taken from ChEMBL document CHEMBL4316634, “Immunomodulatory Biscembranoids and Assignment of Their Relative and Absolute Configurations: Data Set Modulation in the Density Functional Theory/Nuclear Magnetic Resonance Approach” (J Nat Prod, 2019).
